# VLA-4 inh: inhibition in a human VLA-4 binding assay | 0.2% of 330,000 active | inhibition, % (about 7 µM as worked out from the volumes in the protocol) | VLA-4 expressing cells, ligand binding flow cytometry | P13612; in the data active = inhibition above about 50%
# Target sequence (P13612 whole entry, looked up): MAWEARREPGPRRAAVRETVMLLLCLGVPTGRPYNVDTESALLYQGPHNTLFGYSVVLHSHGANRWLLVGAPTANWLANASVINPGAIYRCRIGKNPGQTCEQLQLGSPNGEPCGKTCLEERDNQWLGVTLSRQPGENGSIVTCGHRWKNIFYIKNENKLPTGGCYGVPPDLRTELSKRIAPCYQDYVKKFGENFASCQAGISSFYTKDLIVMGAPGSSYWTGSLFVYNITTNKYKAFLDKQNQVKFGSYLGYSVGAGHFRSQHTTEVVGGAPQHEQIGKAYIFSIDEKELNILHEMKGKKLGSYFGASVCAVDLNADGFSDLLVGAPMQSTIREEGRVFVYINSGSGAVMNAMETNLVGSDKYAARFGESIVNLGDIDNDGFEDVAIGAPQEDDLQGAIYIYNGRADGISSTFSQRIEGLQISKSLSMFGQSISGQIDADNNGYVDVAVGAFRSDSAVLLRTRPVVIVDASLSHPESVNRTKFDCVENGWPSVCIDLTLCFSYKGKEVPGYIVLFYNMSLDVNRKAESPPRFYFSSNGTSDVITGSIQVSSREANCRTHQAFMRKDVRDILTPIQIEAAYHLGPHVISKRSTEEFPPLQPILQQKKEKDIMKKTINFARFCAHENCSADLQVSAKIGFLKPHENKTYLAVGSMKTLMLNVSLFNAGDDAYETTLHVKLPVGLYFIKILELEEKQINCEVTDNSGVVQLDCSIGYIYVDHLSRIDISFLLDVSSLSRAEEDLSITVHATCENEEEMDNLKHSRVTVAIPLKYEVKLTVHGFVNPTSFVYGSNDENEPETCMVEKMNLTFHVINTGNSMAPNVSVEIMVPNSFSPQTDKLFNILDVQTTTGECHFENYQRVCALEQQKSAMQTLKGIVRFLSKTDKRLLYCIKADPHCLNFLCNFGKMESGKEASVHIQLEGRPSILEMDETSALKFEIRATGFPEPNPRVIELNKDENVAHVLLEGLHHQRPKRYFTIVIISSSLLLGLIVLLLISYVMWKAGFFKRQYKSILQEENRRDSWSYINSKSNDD
# Platelet DG rel: modulates dense granule release in human platelets; human platelet-rich plasma, SFLLRN dense granule ATP release, luminescence; inhibition, %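 (compounds screened at 7.5 µM in platelet-rich plasma)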; 0.22% of 300,000 active;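 active = mean replicate score, as percent of positive control, at or above 50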
# TAAR1 ag: agonists of human TAAR1; 0.99% of 360,000 active; activation, % at 3 µM; Q96RJ0; AID 624467; CHO RD-HGA16 TAAR1, Fluo-8 calcium fluorescence; vehicle wells 0%, saturating PEA agonist 100%;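 active = activation above the mean activation of all test compounds in the run plus 3 SD, cut at about 38% in these data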
#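 Signal – calcium-sensitive Fluo-8 signal, excitation 470-495, emission 515-575 nm · System – RD-HGA16 (CHO) cells co-expressing Gα16 and hTAAR1 · Incubation – 17-24 h seeding, 75 min 37 °C dye, 30 min RT · Compound dosing – 3 µM single concentration · Repeats – no replicates (n 1)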
# TAAR1 antag: human TAAR1 antagonism; Q96RJ0; CHO RD-HGA16 TAAR1, Fluo-8 calcium fluorescence, antagonist; inhibition, % at 3 µM; 1.5% of 360,000 active; AID 624466;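 active = inhibition above a per-plate cutoff, the mean inhibition of test compounds on that plate plus 3 SD, cut at about 49% in these data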;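 also: 0% = DMSO plus EC80 beta-PEA response and 100% = DMSO alone without agonist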
#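 Test system: hTAAR1-expressing CHO RD-HGA16 cells, Gα16-coupled; Probe or stimulus: EC80 β-phenethylamine stimulus; Compound dosing: single nominal final test compound concentration of 3 µM; Timing: 140 s kinetic read after compound, 140 s after agonist; Signal: Fluo-8 calcium-sensitive fluorescence; Measure: % inhibition of agonist calcium response; Controls: DMSO and EC80 PEA controls.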
# Rce1 inh: yeast Ras-converting enzyme inhibition; yeast membranes, quenched prenylated peptide cleavage fluorescence; calls only; 0.27% of 290,000 active;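 active = fall in fluorescence gain of 50% or more versus controls, with final raw signal at or below 3038400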;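 also: plate controls were neutral control wells for no effect and wells lacking membranes for full effect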
# TAAR1 nonsel count: counter-screen for TAAR1 antagonists: nonselective antagonists. shares compounds with TAAR1 antag. counterscreen cell line, calcium fluorescence, antagonist mode. inhibition, % at 3 µM. 77% of 2,400 active. AID 651780; in the data active = inhibition above about 22%;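 also: CHO-Ga16 host cells stimulated with ATP at an EC80 level; 0% = agonist EC80 plus vehicle and 100% = vehicle without agonist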
# TAAR1 ant conf: confirmation of human TAAR1 antagonists. shares compounds with TAAR1 antag. TAAR1-expressing cells, fluorescence antagonist read-out. inhibition, % at 3 µM. 40% of 2,400 active; in the data active = inhibition above about 49%;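 also: CHO-Ga16 host cells challenged with agonist PEA near its EC80; 0% = agonist at EC80 plus vehicle and 100% = vehicle with no agonist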
# Ga16 nonsel ag: nonselective Ga16 agonism, counter-screen | shares compounds with TAAR1 antag | Ga16-expressing cells, calcium fluorescence, agonist counterscreen | activation, % at 3 µM | 18% of 2,400 active | AID 651953; in the data active = activation above about 12%;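 also: 0% = vehicle wells and 100% = saturating stimulus response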
# TAAR1 ag count: activates human TAAR1 in antagonist counter-screen | shares compounds with TAAR1 antag | hTAAR1 cell line, fluorescence activation, agonist mode | activation, % at 3 µM | 2% of 2,400 active | AID 651955; in the data active = activation above about 37%;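 also: CHO cells stably expressing TAAR1 with calcium dye readout; 0% = DMSO vehicle and 100% = full agonist response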
# Starred values were filed as active, the others as inactive; i = inactive; / = no result given; + = active, no number. This is a sample that favours compounds with a hit; in the whole collection about 2.6% have one here.
SMILES,VLA-4 inh,Platelet DG rel,TAAR1 ag,TAAR1 antag,Rce1 inh,TAAR1 nonsel count,TAAR1 ant conf,Ga16 nonsel ag,TAAR1 ag count
CCOC(=O)C1CCN(C(=O)Cn2nc(C)n3c(cc4cc(C)ccc43)c2=O)CC1,-117,-9,1,-40,i,/,/,/,/
OC[C@@H]1CN(Cc2cccc(C(F)(F)F)c2)C[C@H](n2cnc3c(NCc4ccco4)ncnc32)O1,/,/,17,74*,/,23*,39,11,11
COc1cc(NC(=O)c2cc3ccccc3o2)ccc1NC(=O)c1ccco1,-11,-7,15,64*,/,26*,51*,8,14
COc1ccccc1CNc1nc(Nc2ccc(C)cc2C)c2sccc2n1,/,/,3,29,/,/,/,/,/
CC(=O)Nc1cc(-c2ccccc2N(C)C)cn2c(-c3cccc(C(F)(F)F)c3)cnc12,/,/,1,6,/,/,/,/,/
Cc1nc([N+](=O)[O-])c(Br)n1CC(=O)c1ccc(Cl)cc1,0,0,6,-20,i,/,/,/,/
CCC1CN(C(=O)N2CCC(C(=O)NCCc3ccc(OC)cc3OC)CC2)c2ccccc2O1 (stereo not drawn),3,1,13,56*,i,35*,54*,10,14
CNc1nc(NCc2cccc(OC)c2)c2sccc2n1,/,/,27,21,/,/,/,/,/
CCN(CC)c1ncnc2scc(C3COc4ccccc4O3)c12 (stereo not drawn),-6,-20,7,53*,i,8,36,3,9
Nc1cc(Cl)ccc1C(=O)OCC(=O)NC1CCCCC1,-3,3,-2,102*,i,11,8,3,12
Cc1ccc(C(=O)NCCc2nnc3ccc(SCC(=O)Nc4nnc(C)s4)nn23)cc1,/,/,0,-5,/,/,/,/,/
Cc1ccc(C)c(OCCC(=O)OCC(=O)Nc2cccnc2Cl)c1,-9,-9,0,-29,i,/,/,/,/
Nc1ccc(CC(N)c2csc(Nc3cc(Oc4ccccc4)ncn3)n2)cc1 (stereo not drawn),/,/,20,9,/,/,/,/,/
COc1ccc(NC(=O)CN(C)C(=O)c2cn(-c3ccccc3)nc2-c2cccs2)cc1,4,-4,11,56*,i,24*,40,6,4
CN(C)CCCNC(=S)N(CCCN(C)C)Cc1cc2cc3c(cc2[nH]c1=O)OCO3,-11,-6,9,-10,i,/,/,/,/
COc1ccc(CCn2c(C)cc(C(=O)CSc3nnnn3-c3ccccc3)c2C)cc1OC,11,-1,8,50*,i,18,36,12*,6
COc1ccc(-c2cc(C(=O)Nc3cccc(S(=O)(=O)NCc4ccco4)c3)c3ccccc3n2)cc1OC,-4,16,15,75*,i,37*,57*,9,7
NS(=O)(=O)c1ccc(NC(=S)Nc2ccc(S(=O)(=O)N3CCCC3)cc2)cc1,5,-1,3,21,i,/,/,/,/
COC(=O)c1ccc(-c2ccc(/C=N/N3C(=O)C4C5C=CC(C6CC56)C4C3=O)o2)cc1 (stereo not drawn),-12,-3,18,62*,i,27*,41,10,13
COc1ccc(OC)c(NC(=O)NCc2cccnc2)c1,-27,7,1,-20,i,/,/,/,/
Cc1cc(C(=O)CSc2ccc(Cl)cc2)cc(C)c1OC(=S)N(C)C,-10,11,5,63*,i,19,37,1,1
C[C@@H]1CN([C@H](C)CO)C(=O)c2cc(Br)cnc2O[C@H]1CN(C)C(=O)Cc1ccccc1,/,/,0,16,/,/,/,/,/
CCCN1C(=O)c2cc(C(=O)Nc3ccccc3OC)ccc2C1Nc1ccccc1OC (stereo not drawn),-5,2,8,60*,i,29*,43,5,4
CSc1ccc(CCNC(=O)c2nn(C)c3c2CS(=O)(=O)c2ccccc2-3)cc1,26,-2,8,61*,i,34*,50*,8,8
COc1ccc(O)cc1CN1CCN(c2ncc(Cc3ccccc3)cn2)CC1,/,/,3,-7,/,/,/,/,/
SMILES,VLA-4 inh,Platelet DG rel,TAAR1 ag,TAAR1 antag,Rce1 inh,TAAR1 nonsel count,TAAR1 ant conf,Ga16 nonsel ag,TAAR1 ag count
COc1cc(NC(=O)c2ccc(C)cc2)ccc1NC(=O)c1cc2ccccc2o1,13,3,1,-16,i,/,/,/,/
O=C(CCCCCN1C(=O)[C@@H]2Cc3ccccc3CN2C1=O)Nc1cccc(F)c1,10,6,8,67*,i,42*,60*,13*,10
O=C(CSc1nnc(Nc2ccccc2F)s1)NC(=O)CN1CCCC1=O,2,/,1,-35,/,/,/,/,/
CN(C1CCCCC1)S(=O)(=O)c1ccc(S(=O)(=O)N(CC(=O)Nc2ccccc2)C2CC2)cc1,7,3,5,58*,i,26*,41,9,10
COc1ccccc1N1CCN(CC(=O)Nc2ccc(CN3CCCCC3)cc2)CC1,17,2,/,/,i,/,/,/,/
Cc1ccccc1CN1C(=O)/C(=C\c2ccc(C(=O)NCCN3CCOCC3)cc2)Sc2ccccc21,4,5,31,53*,i,26*,37,11,33
COc1ccc2[nH]c(=O)c(CN(c3ccccc3OC)S(=O)(=O)c3ccccc3)cc2c1,1,0,10,74*,i,33*,49*,9,9
O=C(NCC1COc2ccccc2O1)C1CCN(S(=O)(=O)c2ccc(Cl)cc2)CC1 (stereo not drawn),-3,/,14,51*,/,24*,42,12*,12
CC(CCC(=O)O)C1CCC2C3C(O)CC4CC(O)CCC4(C)C3CC(O)C12C (stereo not drawn),6,0,0,5,i,/,/,/,/
CN(C(=O)c1ccc2c(c1)SC1=NS(=O)(=O)CCN12)C(c1ccccc1)c1ccccc1,35,-3,21,69*,+,31*,53*,8,9
C[C@@H]1CN([C@@H](C)CO)S(=O)(=O)c2ccc(Br)cc2O[C@@H]1CN(C)C(=O)C1CC1,/,/,0,-1,/,/,/,/,/
CN(CCO)S(=O)(=O)c1ccc2c(c1)C(=NN)c1cc(S(=O)(=O)N(C)CCO)ccc1-2,3,25,5,-4,i,/,/,/,/
